The values below come from ChEMBL document CHEMBL3227922, “Synthesis and antitumor activity of sugar-ring hydroxyl analogues of daunorubicin” (J Med Chem, 1979).

Series [1] relates to P388. Briefly: Antitumor activity against mouse P388 cells allografted in CDF1 mouse assessed as tumor inhibition at 25 mg/kg, ip on days 5, 9 and 13 relative to untreated control. It counts as functional. The conditions noted are these: route intraperitoneal. The method, boiled down:
(§1)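 CDF₁ mice given 10⁶ P388 lymphocytic leukemia cells ip on day 0; drug ip on days 5, 9 and 13. Six mice per dose level (five for one compound). T/C % = median survival time as percent of untreated controls. Acute toxic death counted as survival under 5 days after treatment.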

Series [2] deals with P388. Briefly: Antitumor activity against mouse P388 cells allografted in CDF1 mouse assessed as tumor inhibition at 50 mg/kg, ip on days 5, 9 and 13 relative to untreated control. The series is classed as functional. The conditions noted are these: route intraperitoneal. The gist of the method: as §1
Series [3] has as its system P388. As to the kind of experiment: Antitumor activity against mouse P388 cells allografted in CDF1 mouse assessed as tumor inhibition at 200 mg/kg, ip on days 5, 9 and 13 relative to untreated control. It counts as functional. The conditions noted are these: route intraperitoneal. The gist of the method: as §1
The subject of series [4] is Mus musculus. Briefly: Toxicity in CDF1 mouse allografted with mouse P388 cells assessed as survival at 12.5 to 200 mg/kg, ip on days 5, 9 and 13. The series is classed as organism-based. Details: dose 12.5-200 mg/kg, route intraperitoneal. The conditions noted are these: in vivo. The gist of the method:
(§2)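 CDF1 mice were inoculated ip with 10⁶ P388 lymphocytic leukemia cells on day 0. Drug was given ip on days 5, 9 and 13, with six mice per dose level. Read-out was median survival time as percent of untreated controls (T/C). Acute toxic-drug deaths were defined as survival under 5 days after treatment injection.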

The test system of series [5] is P388. As to the kind of experiment: Antitumor activity against mouse P388 cells allografted in CDF1 mouse assessed as tumor inhibition at 12.5 mg/kg, ip on days 5, 9 and 13 relative to untreated control. The series is classed as functional. Particulars: route intraperitoneal. The gist of the method:
as §1

Series [6] deals with P388. Briefly: Antitumor activity against mouse P388 cells allografted in CDF1 mouse assessed as tumor inhibition at 100 mg/kg, ip on days 5, 9 and 13 relative to untreated control. It counts as functional. The conditions noted are these: route intraperitoneal. The gist of the method:
as §1

Series [7] concerns Mus musculus. Briefly: Toxicity in BDF1 mouse allografted with mouse B16 cells at 200 mg/kg, ip on day 5. The conditions noted are these: in vivo.
Series [8] has as its system Mus musculus. As to the kind of experiment: Toxicity in BDF1 mouse allografted with mouse B16 cells at 100 mg/kg, ip on day 5. The conditions noted are these: in vivo.
The subject of series [9] is B16. As to the kind of experiment: Antitumor activity against mouse B16 cells allografted in BDF1 mouse assessed as tumor inhibition at 50 mg/kg, ip on day 5 relative to untreated control. The conditions noted are these: route intraperitoneal.
The test system of series [10] is P388. Briefly: Antitumor activity against mouse P388 cells allografted in CDF1 mouse assessed as tumor inhibition at 400 mg/kg, ip on days 5, 9 and 13 relative to untreated control. Particulars: route intraperitoneal. The series is classed as functional. The gist of the method: as §1
Series [11] concerns B16. Briefly: Antitumor activity against mouse B16 cells allografted in BDF1 mouse assessed as tumor inhibition at 12.5 mg/kg, ip on day 5 relative to untreated control. Particulars: route intraperitoneal.
Series [12] has as its system B16. Briefly: Antitumor activity against mouse B16 cells allografted in BDF1 mouse assessed as tumor inhibition at 25 mg/kg, ip on day 5 relative to untreated control. Particulars: route intraperitoneal.
In series [13] the test system is Mus musculus. Briefly: Toxicity in CDF1 mouse allografted with mouse P388 cells assessed as survival at 25 to 400 mg/kg, ip on days 5, 9 and 13. It counts as organism-based. Details: dose 25-400 mg/kg, route intraperitoneal. The conditions noted are these: in vivo. The gist of the method:
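Median survival time was expressed as percent of untreated controls (T/C). Acute toxic-drug deaths were scored as survival under 5 days after treatment injection.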

The subject of series [14] is Mus musculus. As to the kind of experiment: Toxicity in CDF1 mouse allografted with mouse P388 cells assessed as survival at 3.13 to 50 mg/kg, ip on days 5, 9 and 13. The series is classed as organism-based. Set-up: dose 3.13-50 mg/kg, route intraperitoneal. Particulars: in vivo. The method, boiled down: as §2
In series [15] the test system is P388. Briefly: Antitumor activity against mouse P388 cells allografted in CDF1 mouse assessed as tumor inhibition at 3.13 mg/kg, ip on days 5, 9 and 13 relative to untreated control. It counts as functional. Particulars: route intraperitoneal. The gist of the method: as §1
Series [16] has as its system P388. Briefly: Antitumor activity against mouse P388 cells allografted in CDF1 mouse assessed as tumor inhibition at 6.25 mg/kg, ip on days 5, 9 and 13 relative to untreated control. Particulars: route intraperitoneal. The series is classed as functional. The method, boiled down: as §1
Series [17] deals with B16. Briefly: Antitumor activity against mouse B16 cells allografted in BDF1 mouse assessed as tumor inhibition at 4 mg/kg, ip on day 5 relative to untreated control. The conditions noted are these: route intraperitoneal.
Series [18] concerns Mus musculus. Briefly: Toxicity in CDF1 mouse allografted with mouse P388 cells assessed as survival at 2 to 32 mg/kg, ip on days 5, 9 and 13. It counts as organism-based. The conditions noted are these: in vivo. Set-up: dose 2-32 mg/kg, route intraperitoneal. The gist of the method: as §2
Series [19] deals with B16. As to the kind of experiment: Antitumor activity against mouse B16 cells allografted in BDF1 mouse assessed as tumor inhibition at 1 mg/kg, ip on day 5 relative to untreated control. The conditions noted are these: route intraperitoneal.
Series [20] deals with P388. Briefly: Antitumor activity against mouse P388 cells allografted in CDF1 mouse assessed as tumor inhibition at 32 mg/kg, ip on days 5, 9 and 13 relative to untreated control. It counts as functional. The conditions noted are these: route intraperitoneal. The method, boiled down:
as §1

The test system of series [21] is B16. Briefly: Antitumor activity against mouse B16 cells allografted in BDF1 mouse assessed as tumor inhibition at 2 mg/kg, ip on day 5 relative to untreated control. Particulars: route intraperitoneal.
For series [22], the system named is P388. Briefly: Antitumor activity against mouse P388 cells allografted in CDF1 mouse assessed as tumor inhibition at 2 mg/kg, ip on days 5, 9 and 13 relative to untreated control. It counts as functional. The conditions noted are these: route intraperitoneal. The gist of the method: as §1
The test system of series [23] is P388. As to the kind of experiment: Antitumor activity against mouse P388 cells allografted in CDF1 mouse assessed as tumor inhibition at 8 mg/kg, ip on days 5, 9 and 13 relative to untreated control. It counts as functional. Particulars: route intraperitoneal. The method, boiled down: as §1
The subject of series [24] is Mus musculus. As to the kind of experiment: Toxicity in BDF1 mouse allografted with mouse B16 cells at 16 mg/kg, ip on day 5. Particulars: in vivo.
Series [25] has as its system P388. Briefly: Antitumor activity against mouse P388 cells allografted in CDF1 mouse assessed as tumor inhibition at 4 mg/kg, ip on days 5, 9 and 13 relative to untreated control. It counts as functional. The conditions noted are these: route intraperitoneal. The gist of the method: as §1
Series [26] deals with P388. Briefly: Antitumor activity against mouse P388 cells allografted in CDF1 mouse assessed as tumor inhibition at 16 mg/kg, ip on days 5, 9 and 13 relative to untreated control. The series is classed as functional. Particulars: route intraperitoneal. The method, boiled down: as §1
Series [27] deals with B16. As to the kind of experiment: Antitumor activity against mouse B16 cells allografted in BDF1 mouse assessed as tumor inhibition at 8 mg/kg, ip on day 5 relative to untreated control. Particulars: route intraperitoneal.
The subject of series [28] is P388. Briefly: Antitumor activity against mouse P388 cells allografted in CDF1 mouse assessed as tumor inhibition at 1 mg/kg, ip on days 5, 9 and 13 relative to untreated control. Particulars: route intraperitoneal. It counts as functional. The method, boiled down: as §1
Series [29] has as its system Mus musculus. Briefly: Toxicity in BDF1 mouse allografted with mouse B16 cells at 1 to 16 mg/kg, ip on day 5. The conditions noted are these: in vivo.
Series [30] concerns Mus musculus. As to the kind of experiment: Toxicity in CDF1 mouse allografted with mouse P388 cells assessed as survival at 1 to 16 mg/kg, ip on days 5, 9 and 13. It counts as organism-based. Set-up: dose 1-16 mg/kg, route intraperitoneal. Particulars: in vivo. The gist of the method:
as §2

Series [31] relates to B16. Briefly: Antitumor activity against mouse B16 cells allografted in BDF1 mouse assessed as tumor inhibition at 16 mg/kg, ip on day 5 relative to untreated control. The conditions noted are these: route intraperitoneal.

Consider `COc1cccc2c1C(=O)c1c(O)c3c(c(O)c1C2=O)C[C@@](O)(C(C)=O)C[C@@H]3O[C@H]1C[C@H](OC(C)=O)[C@H](OC(C)=O)[C@H](C)O1`, for which the T/C amounted to 108% in the series on P388 [1]; 110% with P388 [2]; 186% in the series on P388 [3]; 100% in the series with P388 [5]; 155% in the series with P388 [6]. In addition, the Activity result with Mus musculus [4] is given as “Non-toxic”.
`COc1cccc2c1C(=O)c1c(O)c3c(c(O)c1C2=O)C[C@@](O)(C(C)=O)C[C@@H]3O[C@H]1C[C@H](O)[C@H](O)[C@H](C)O1`: the results for the Activity entry in the series with Mus musculus [7], with Mus musculus [8] and in the series on Mus musculus [13] were “Toxic”, “Toxic” and “Non-toxic”, respectively. Besides, the T/C with P388 [1] turned out to be 125%; with P388 [2], 183%; in the series with B16 [9] it was 146%; in the series on P388 [10], 89%; with P388 [6], 156%; with B16 [11], 113%. In the series with B16 [12], the T/C is 126%.
In the case of `COc1cccc2c1C(=O)c1c(O)c3c(c(O)c1C2=O)C[C@@](O)(C(C)=O)C[C@@H]3O[C@@H]1C[C@H](OC(=O)c2ccc([N+](=O)[O-])cc2)[C@H](OC(=O)c2ccc([N+](=O)[O-])cc2)[C@@H](C)O1`, the T/C in the series with P388 [1] came out at 107%; with P388 [2], 105%; in the series with P388 [15], 101%; in the series with P388 [16], 106%; in the series with P388 [5] it was 110%. Moreover, in the series on Mus musculus [14], the Activity entry is recorded as “Non-toxic”.
With `COc1cccc2c1C(=O)c1c(O)c3c(c(O)c1C2=O)C[C@@](O)(C(C)=O)C[C@@H]3O[C@H]1C[C@H](OC(=O)c2ccc([N+](=O)[O-])cc2)[C@H](OC(=O)c2ccc([N+](=O)[O-])cc2)[C@@H](C)O1`, the T/C was 106% in the series with P388 [1]; 101% in the series with P388 [2]; 98% with P388 [15]; 100% with P388 [16]; 99% in the series with P388 [5]. Further, the Activity result with Mus musculus [14] is recorded as “Non-toxic”.
`COc1cccc2c1C(=O)c1c(O)c3c(c(O)c1C2=O)C[C@@](O)(C(C)=O)C[C@@H]3O[C@@H]1C[C@H](O)[C@H](O)[C@@H](C)O1`: the T/C came to 101% with P388 [1]; 101% in the series with P388 [2]; 99% in the series with P388 [15]; 100% in the series on P388 [16]; 100% with P388 [5]. For the same compound, in the series on Mus musculus [14], the Activity entry is “Non-toxic”.
As to `COc1cccc2c1C(=O)c1c(O)c3c(c(O)c1C2=O)C[C@@](O)(C(C)=O)C[C@@H]3O[C@H]1C[C@H](O)[C@H](O)[C@@H](C)O1`, the T/C is 100% in the series with P388 [1]; 102% in the series on P388 [2]; 100% in the series with P388 [15]; 102% with P388 [16]; 97% with P388 [5]. In addition, the Activity entry in the series on Mus musculus [14] is on record as “Non-toxic”.
On to `COc1cccc2c1C(=O)c1c(O)c3c(c(O)c1C2=O)C[C@@](O)(C(C)=O)C[C@@H]3O[C@H]1C[C@H](N)[C@H](O)[C@H](C)O1` [DAUNORUBICIN], for which the T/C in the series on B16 [17] came to 96%; with B16 [19] it was 122%; with P388 [20], 97%; with B16 [21], 127%; with P388 [22], 116%; with P388 [23], 151%. The T/C is listed as 123% with P388 [25] and 122% in the series on P388 [26]. Moreover, the Activity entry is recorded as “Non-toxic” with Mus musculus [18] and “Toxic” with Mus musculus [24].
Turning to `COc1cccc2c1C(=O)c1c(O)c3c(c(O)c1C2=O)C[C@@](O)(C(=O)CO)C[C@@H]3O[C@H]1C[C@H](N)[C@H](O)[C@H](C)O1` [DOXORUBICIN], the T/C turned out to be 132% in the series with B16 [17]; 150% with B16 [27]; 118% in the series with P388 [28]; 118% in the series on B16 [19]; 122% in the series on B16 [21]; 132% in the series on P388 [22]. The T/C in the series on P388 [23] is recorded as 150%; with B16 [31], 156%; in the series on P388 [25], 149%; with P388 [26], 114%. The Activity entry in the series with Mus musculus [29] and in the series on Mus musculus [30] was “Non-toxic” each time.
